Data as given in ChEMBL document CHEMBL1124934, “Synthesis and structure-activity relationships of dynorphin A-(1-8) amide analogues” (J Med Chem, 1990).
Square brackets hold non-standard residues; d marks the D form. Peptide text beside a SMILES is read from it. Phe(4-NO2) = N[C@@H](Cc1ccc([N+](=O)[O-])cc1)C(=O)O; NMeY = CN[C@@H](Cc1ccc(O)cc1)C(=O)O; Sar = CNCC(=O)O

Assays:
Mu-type opioid receptor [1] = target: T1, Mu-type opioid receptor (Cavia porcellus, UniProt P97266); assay: Evaluated for inhibitory activity against Opioid receptor mu 1 of guinea pig ileum (GPI); assay type: tissue-based
[2] = target: Delta-type opioid receptor (Mus musculus, UniProt P32300); assay: Evaluated for inhibitory activity against Opioid receptor delta 1 of mouse vas deferens (MVD).; assay type: tissue-based
Mus musculus [3] = assay: Evaluated for analgesic effect using mouse tail-pinch test after intravenous administration; assay type: functional
Method in brief: (§1)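 Mice, intravenous dosing, tail-pinch analgesia test. Four doses per compound, each dose tested on at least eight animals, giving ED50 in mg/kg.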

Mu-type opioid receptor [4] = target: T1, Mu-type opioid receptor; assay: Binding affinities against Opioid receptor mu 1 of guinea pig brain membrane using [3H]DAGO as the radioligand using competition binding assays.
Method in brief: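 μ-site competition binding on crude P2 membranes from male Hartley guinea pig brain (1 g original wet weight/20 mL, 50 mM Tris-HCl pH 7.6) with 5 nM [3H]DAGO and varied competitor, 60 min at 25 °C. GF/B filtration (1% polyethylenimine presoaked), six ice-cold buffer rinses, scintillation counting. Nonspecific binding with 10 μM levallorphan. Mean of five or six determinations ± SEM.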

Mus musculus [5] = assay: Evaluated for analgesic effect using mouse tail-pinch test after intravenous administration; 0.64-2.34; assay type: functional; method in brief: as §1
Mus musculus [6] = assay: Evaluated for analgesic effect using mouse tail-pinch test after intravenous administration; 2.21-9.32; assay type: functional; method in brief: as §1
Mus musculus [7] = assay: Evaluated for analgesic effect using mouse tail-pinch test after intravenous administration; 0.25-2.26; assay type: functional; method in brief: as §1

T1 sequence (P97266 whole entry): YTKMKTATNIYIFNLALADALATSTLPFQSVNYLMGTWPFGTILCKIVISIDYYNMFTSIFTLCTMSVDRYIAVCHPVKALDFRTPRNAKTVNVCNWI
Chain of Delta-type opioid receptor (P32300 whole entry): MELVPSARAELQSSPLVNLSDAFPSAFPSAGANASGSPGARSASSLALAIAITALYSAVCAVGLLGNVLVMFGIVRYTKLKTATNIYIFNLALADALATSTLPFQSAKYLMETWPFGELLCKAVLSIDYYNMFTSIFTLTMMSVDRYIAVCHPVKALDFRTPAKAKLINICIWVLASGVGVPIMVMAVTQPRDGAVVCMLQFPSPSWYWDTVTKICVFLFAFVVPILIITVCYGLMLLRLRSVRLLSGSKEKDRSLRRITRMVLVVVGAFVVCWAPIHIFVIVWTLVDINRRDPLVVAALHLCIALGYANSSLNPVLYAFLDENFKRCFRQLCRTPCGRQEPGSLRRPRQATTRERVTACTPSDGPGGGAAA

Structure (SMILES) | IC50 (Mu-type opioid receptor [1]) | IC50 [2] | other results
CN[C@@H](Cc1ccc(O)cc1)C(=O)NCC(=O)NCC(=O)N[C@@H](Cc1ccccc1)C(=O)N[C@@H](CC(C)C)C(=O)N[C@@H](CCCCN=C(N)N)C(=O)N[C@@H](CCCN=C(N)N)C(=O)N[C@H](CC(C)C)C(N)=O | 2.6 nM | 12 nM | 
CCCCCCNC(=O)[C@@H](CC(C)C)NC(=O)[C@H](CCCNC(=N)N)NC(=O)[C@H](CCCNC(=N)N)NC(=O)[C@H](CC(C)C)NC(=O)[C@H](Cc1ccccc1)NC(=O)CNC(=O)CNC(=O)[C@H](Cc1ccc(O)cc1)NC | 6.6 nM | 22.3 nM | 
CN[C@@H](Cc1ccc(O)cc1)C(=O)NCC(=O)NCC(=O)N[C@@H](Cc1ccccc1)C(=O)N[C@H](C)C(=O)N[C@@H](CCCNC(=N)N)C(=O)N[C@@H](CCCNC(=N)N)C(=O)N[C@H](CC(C)C)C(N)=O | 6000 nM | 9800 nM | 
CN[C@@H](Cc1ccc(O)cc1)C(=O)NCC(=O)NCC(=O)N[C@H](Cc1ccccc1)C(=O)N[C@H](C)C(=O)N[C@@H](CCCN=C(N)N)C(=O)N[C@@H](CCCN=C(N)N)C(=O)N[C@@H](CC(C)C)C(N)=O |  |  | ED50 (Mus musculus [3]): > 20 mg/kg
CN[C@@H](Cc1ccc(O)cc1)C(=O)NCC(=O)NCC(=O)N[C@@H](Cc1ccc([N+](=O)[O-])cc1)C(=O)N[C@@H](CC(C)C)C(=O)N[C@@H](CCCN=C(N)N)C(=O)N[C@@H](CCCN=C(N)N)C(=O)N[C@@H](CC(C)C)C(N)=O (H-[NMeY]GG[Phe(4-NO2)]LRRL-NH2) | 1.3 nM | 3.8 nM | Ki (Mu-type opioid receptor [4]): 1.01 nM; ED50 (Mus musculus [5]): 1.23 mg/kg
CCNC(=O)[C@@H](CC(C)C)NC(=O)[C@H](CCCN=C(N)N)N(C)C(=O)[C@H](CCCN=C(N)N)NC(=O)[C@H](CC(C)C)NC(=O)[C@H](Cc1ccc([N+](=O)[O-])cc1)NC(=O)CNC(=O)CNC(=O)[C@H](Cc1ccc(O)cc1)NC | 0.5 nM | 3.7 nM | Ki (Mu-type opioid receptor [4]): 1.74 nM
CCNC(=O)[C@@H](CC(C)C)NC(=O)[C@H](CCCNC(=N)N)N(C)C(=O)[C@H](CCCNC(=N)N)NC(=O)[C@H](CC(C)C)NC(=O)[C@H](Cc1ccccc1)NC(=O)CNC(=O)CNC(=O)[C@H](Cc1ccc(O)cc1)NC | 0.3 nM | 7.4 nM | Ki (Mu-type opioid receptor [4]): 4.51 nM
CC(C)C[C@H](NC(=O)[C@H](CCCNC(=N)N)NC(=O)[C@H](CCCNC(=N)N)NC(=O)[C@H](CC(C)C)NC(=O)[C@H](Cc1ccccc1)NC(=O)CNC(=O)CN(C)C(=O)[C@@H](N)Cc1ccc(O)cc1)C(N)=O (H-Y[Sar]GFLRRL-NH2) | 897 nM | 1770 nM | 
CN[C@@H](Cc1ccc(O)cc1)C(=O)N[C@@H](C)C(=O)NCC(=O)N[C@@H](Cc1ccccc1)C(=O)N[C@@H](CC(C)C)C(=O)N[C@@H](CCCN=C(N)N)C(=O)N[C@@H](CCCN=C(N)N)C(=O)N[C@@H](CC(C)C)C(N)=O (H-[NMeY]AGFLRRL-NH2) |  |  | ED50 (Mus musculus [3]): > 5 mg/kg
CN[C@@H](Cc1ccc(O)cc1)C(=O)NCC(=O)NCC(=O)N[C@@H](Cc1ccccc1)C(=O)N[C@@H](CC(C)C)C(=O)N(C)[C@@H](CCCN=C(N)N)C(=O)N[C@@H](CCCN=C(N)N)C(=O)N[C@H](CC(C)C)C(N)=O |  |  | ED50 (Mus musculus [6]): 4.54 mg/kg
CCNC(=O)[C@@H](CC(C)C)NC(=O)[C@H](CCCN=C(N)N)N(C)C(=O)[C@H](CCCN=C(N)N)NC(=O)[C@H](CC(C)C)NC(=O)[C@H](Cc1ccccc1)NC(=O)CNC(=O)CNC(=O)[C@H](Cc1ccc(O)cc1)NC |  |  | ED50 (Mus musculus [7]): 0.75 mg/kg
CN[C@@H](Cc1ccc(O)cc1)C(=O)NCC(=O)NCC(=O)N[C@@H](Cc1ccccc1)C(=O)N(C)[C@@H](CC(C)C)C(=O)N[C@@H](CCCNC(=N)N)C(=O)N[C@@H](CCCNC(=N)N)C(=O)N[C@H](CC(C)C)C(N)=O | 11.9 nM | 25.3 nM | 
CC(C)C[C@H](NC(=O)[C@H](CCCN=C(N)N)NC(=O)[C@H](CCCN=C(N)N)NC(=O)[C@H](CC(C)C)NC(=O)[C@H](Cc1ccccc1)NC(=O)CNC(=O)CN(C)C(=O)[C@@H](N)Cc1ccc(O)cc1)C(N)=O (H-Y[Sar]GFLRRL-NH2) |  |  | ED50 (Mus musculus [3]): > 10 mg/kg
CN[C@@H](Cc1ccc(O)cc1)C(=O)NCC(=O)N[C@H](C)C(=O)N[C@@H](Cc1ccccc1)C(=O)N[C@@H](CC(C)C)C(=O)N[C@@H](CCCN=C(N)N)C(=O)N[C@@H](CCCN=C(N)N)C(=O)N[C@@H](CC(C)C)C(N)=O | 12.7 nM | 210 nM | 
CCNC(=O)[C@@H](CC(C)C)NC(=O)[C@H](CCCNC(=N)N)NC(=O)[C@H](CCCNC(=N)N)NC(=O)[C@H](CC(C)C)NC(=O)[C@H](Cc1ccccc1)NC(=O)CNC(=O)CNC(=O)[C@H](Cc1ccc(O)cc1)NC | 0.7 nM | 4.6 nM | 
CC[C@H](C)[C@H](NC(=O)[C@H](CCCNC(=N)N)NC(=O)[C@H](CCCNC(=N)N)NC(=O)[C@H](CC(C)C)NC(=O)[C@H](Cc1ccccc1)NC(=O)CNC(=O)CNC(=O)[C@@H](N)Cc1ccc(O)cc1)C(N)=O | 0.2 nM | 3 nM | Ki (Mu-type opioid receptor [4]): 7.16 nM
